According to ChEMBL document CHEMBL2407036, “Flow Synthesis and Biological Studies of an Analgesic Adamantane Derivative That Inhibits P2X7-Evoked Glutamate Release” (ACS Med Chem Lett, 2013):
Calls of active or inactive are those of the source. The rule behind the calls is not given here.

Experiments:
Mus musculus [1] = assay: Analgesic activity in Swiss albino mouse assessed as inhibition of acetic acid-induced abdominal contraction at 20 to 60 mg/kg, po measured after 30 mins; type: functional, organism-based; conditions: Abdominal cavity
[2] = molecular target: T1, P2X purinoceptor 7 (Rattus norvegicus) (UniProt Q64663); assay: Agonist activity at P2X7 in Sprague-Dawley rat synaptosome assessed as [3H]D-aspartate efflux at 100 uM for 120 secs by liquid scintillation counting; conditions: Brain
T1 sequence (whole entry): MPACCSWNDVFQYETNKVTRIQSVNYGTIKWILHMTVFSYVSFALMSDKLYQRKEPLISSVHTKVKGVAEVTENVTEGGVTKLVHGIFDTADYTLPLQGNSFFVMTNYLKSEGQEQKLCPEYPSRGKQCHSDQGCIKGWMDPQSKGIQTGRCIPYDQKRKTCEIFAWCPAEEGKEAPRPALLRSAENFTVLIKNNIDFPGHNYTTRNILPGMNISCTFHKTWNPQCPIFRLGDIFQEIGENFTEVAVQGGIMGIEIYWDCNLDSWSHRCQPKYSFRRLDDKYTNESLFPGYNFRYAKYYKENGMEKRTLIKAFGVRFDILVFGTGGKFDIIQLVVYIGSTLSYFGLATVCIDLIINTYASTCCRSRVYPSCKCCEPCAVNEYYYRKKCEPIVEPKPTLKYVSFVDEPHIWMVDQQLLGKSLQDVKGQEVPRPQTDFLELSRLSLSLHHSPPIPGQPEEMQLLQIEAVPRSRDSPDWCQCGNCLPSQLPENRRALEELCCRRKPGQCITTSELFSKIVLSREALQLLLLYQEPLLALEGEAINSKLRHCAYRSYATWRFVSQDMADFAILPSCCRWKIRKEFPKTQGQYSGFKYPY

[3] = molecular target: T1, P2X purinoceptor 7 (Rattus norvegicus); assay: Antagonist activity at P2X7 in Sprague-Dawley rat synaptosome assessed as inhibition of BzATP-induced [3H]D-aspartate efflux preincubated at 10 uM for 8 mins by liquid scintillation counting; conditions: Brain
Procedure, shortened: (§1)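 Purified rat cerebrocortical synaptosomes loaded with [3H]D-aspartate and superfused. 100 μM BzATP added for 120 s. Compound added 8 min before BzATP. Ca2+-free conditions used medium with 0.5 mM EGTA, added 18 min before BzATP. Log concentration–response for inhibition of evoked efflux. Mean ± SEM of 3−12 independent experiments in triplicate.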

[4] = molecular target: T1, P2X purinoceptor 7 (Rattus norvegicus); assay: Antagonist activity at P2X7 in Sprague-Dawley rat synaptosome assessed as inhibition of BzATP-induced [3H]D-aspartate efflux preincubated at 10 uM for 8 mins by liquid scintillation counting in absence of extracellular Ca2+; conditions: Brain; procedure, shortened: as §1
Mus musculus [5] = assay: Analgesic activity in Swiss albino mouse assessed as inhibition of acetic acid-induced abdominal contraction at 10 to 60 mg/kg, po measured after 30 mins; type: functional, organism-based; conditions: Abdominal cavity

In the case of `C[C@@H](NC(=O)C1(NC(=O)c2ccccc2)C2CC3CC(C2)CC1C3)C(=O)O` (stereo not given in full), the inhibition (Mus musculus [1]) is reported as “inactive”.

For `Nc1ncnc2c1ncn2[C@@H]1O[C@H](COP(=O)(O)OP(=O)(O)OP(=O)(O)O)[C@@H](OC(=O)c2ccc(C(=O)c3ccccc3)cc2)[C@H]1O`, the Activity [2] was “Active”.

For `Clc1cccc(-c2nnnn2Cc2cccnc2)c1Cl`, the inhibition [3] was “Active” and the inhibition [4] was “Active”.

`N[C@H](c1ccccc1)[C@H](NC(=O)C1(NC(=O)c2ccccc2)C2CC3CC(C2)CC1C3)c1ccccc1` (stereo not given in full) was tested, and the inhibition (Mus musculus [5]) was “Active”.
